Source: publication PMC4608253 (Journal of chromatography. B, Analytical technologies in …, 2015)
Read-outs that look alike come from different tables or passages of the source.

Legend:
[1] = format: physicochemical, mice; details: for Accuracy (RE, %) 25°C for 6 h / Accuracy (RE, %) Frozen for 30 days: stability in mice plasma/blood QC sample; for Accuracy (RE, %) Frozen for 30 days: −80°C; for Accuracy (RE, %) 4°C for 24 h: stability, extracted QC sample in auto-sampler
Method in brief: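 Blank mouse blood spiked with analytes and vitamin C, then extracted with methanol containing daidzein internal standard (0.5 μM) by 1 min vortex. Spun at 20,000 × g for 15 min and dried under air. Three replicates per QC level were held unextracted at 25°C for 6 h, at −80°C for 30 days, or extracted in the 4°C autosampler for 24 h. Analysed by UPLC-MS/MS (C18, formic acid/acetonitrile, positive MRM); accuracy as RE.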

in vivo = format: in vivo, A/J mice; details: for Tmax / AUC(0-inf) / AUC(0-t) / Cmax / half-life: male, A/J, mouse, whole blood, po; for detected in the blood: mice, oral XCHT extract 0.5 g/kg

SMILES	Accuracy (RE, %) 25°C for 6 h ([1]; spiked concentration 3.9)	Accuracy (RE, %) 25°C for 6 h ([1]; spiked concentration 62.5)	Accuracy (RE, %) 25°C for 6 h ([1]; spiked concentration 500)	Accuracy (RE, %) Frozen for 30 days ([1]; spiked concentration 3.9)	Accuracy (RE, %) Frozen for 30 days ([1]; spiked concentration 62.5)	Accuracy (RE, %) Frozen for 30 days ([1]; spiked concentration 500)	Accuracy (RE, %) 4°C for 24 h ([1]; spiked concentration 3.9)	Accuracy (RE, %) 4°C for 24 h ([1]; spiked concentration 62.5)	Accuracy (RE, %) 4°C for 24 h ([1]; spiked concentration 500)	Tmax (in vivo; 0.5 g/kg)	AUC(0-inf) (in vivo; 500 mg/kg)	AUC(0-t) (in vivo; 500 mg/kg)	Cmax (in vivo; 500 mg/kg)	Tmax (in vivo; 500 mg/kg)	half-life (in vivo; 500 mg/kg)	detected in the blood (in vivo)	Accuracy (RE, %) 25°C for 6 h ([1]; spiked concentration 0.488)	Accuracy (RE, %) Frozen for 30 days ([1]; spiked concentration 0.488)	Accuracy (RE, %) 4°C for 24 h ([1]; spiked concentration 0.488)
COc1c(O)cc(O)c2c(=O)cc(-c3ccccc3)oc12 [Wogonin, wogonin]	11.4%	9.5%	3.1%	8.4%	15%	10.3%	9.2%	14.8%	13.5%	0.17 ± 0.09 h	0.116 ± 0.0822 µM·h	0.11 ± 0.0878 µM·h	18.8 ± 6.27 nM	0.167 h	6.16 ± 4.85 h				
CC(C)=CCC[C@](C)(O[C@@H]1O[C@H](CO)[C@@H](O)[C@H](O)[C@H]1O)[C@H]1CC[C@]2(C)[C@@H]1[C@H](O)C[C@@H]1[C@@]3(C)CC[C@H](O)C(C)(C)[C@@H]3[C@@H](O[C@@H]3O[C@H](CO)[C@@H](O)[C@H](O)[C@H]3O[C@@H]3O[C@@H](C)[C@H](O)[C@@H](O)[C@H]3O)C[C@]12C [Re, ginsenoside Re]	10.1%	8.8%	−0.3%	10.4%	9.7%	8.9%	−5.4%	13.76%	9.7%		0.045 ± 0.0289 µM·h	0.0423 ± 0.0265 µM·h	50.2 ± 40.1 nM	0.25 h	2.72 ± 2.15 h	detected			
O=c1cc(-c2ccccc2)oc2cc(O)c(O)c(O)c12 [Baicalein, baicalein]	10.3%	9.9%	0.7%	−11.4%	−14.5%	9%	12.3%	−14%	13.1%	0.083 h	0.119 ± 0.0338 µM·h	0.0854 ± 0.026 µM·h	32.7 ± 15 nM	0.083 h	6.85 ± 4.32 h	detected			
O=C1C[C@@H](c2ccc(O[C@@H]3O[C@H](CO)[C@@H](O)[C@H](O)[C@H]3O)cc2)Oc2cc(O)ccc21 [Liquiritin]		5.5%	12.7%		13.8%	10.9%		15%	12.8%		0.137 ± 0.0417 µM·h	0.137 ± 0.0417 µM·h	48.7 ± 38.2 nM		9.33 ± 3.42 h	detected	7.3%	13.9%	14.4%
O=C(O)[C@H]1O[C@@H](Oc2cc3oc(-c4ccccc4)cc(=O)c3c(O)c2O)[C@H](O)[C@@H](O)[C@@H]1O [Baicalin, baicalin]	−5.7%	−5.3%	1.1%	6.7%	14.1%	4.9%	3.8%	14.8%	5.2%	2.13 ± 1.18 h	9.71 ± 0.709 µM·h	8.96 ± 2.08 µM·h	787 ± 123 nM	2.57 h	3.11 ± 0.95 h	detected			
